Source: ChEMBL document CHEMBL4706728, “Discovery of a Highly Selective and Potent TRPC3 Inhibitor with High Metabolic Stability and Low Toxicity” (ACS Med Chem Lett, 2021)
The source made the active and inactive calls. The calls are words filed in the database; no cut-off is given here.

Key:
[1] = biological target: T1, Short transient receptor potential channel 3 (Homo sapiens) (UniProt Q13507); assay: Inhibition of human TRPC3 expressed in HEK293 cells assessed as inhibition of GSK170-induced current at 10 uM in absence of extracellular calcium by whole cell patch-clamp method relative to control; format: cell-based
T1 sequence (whole entry): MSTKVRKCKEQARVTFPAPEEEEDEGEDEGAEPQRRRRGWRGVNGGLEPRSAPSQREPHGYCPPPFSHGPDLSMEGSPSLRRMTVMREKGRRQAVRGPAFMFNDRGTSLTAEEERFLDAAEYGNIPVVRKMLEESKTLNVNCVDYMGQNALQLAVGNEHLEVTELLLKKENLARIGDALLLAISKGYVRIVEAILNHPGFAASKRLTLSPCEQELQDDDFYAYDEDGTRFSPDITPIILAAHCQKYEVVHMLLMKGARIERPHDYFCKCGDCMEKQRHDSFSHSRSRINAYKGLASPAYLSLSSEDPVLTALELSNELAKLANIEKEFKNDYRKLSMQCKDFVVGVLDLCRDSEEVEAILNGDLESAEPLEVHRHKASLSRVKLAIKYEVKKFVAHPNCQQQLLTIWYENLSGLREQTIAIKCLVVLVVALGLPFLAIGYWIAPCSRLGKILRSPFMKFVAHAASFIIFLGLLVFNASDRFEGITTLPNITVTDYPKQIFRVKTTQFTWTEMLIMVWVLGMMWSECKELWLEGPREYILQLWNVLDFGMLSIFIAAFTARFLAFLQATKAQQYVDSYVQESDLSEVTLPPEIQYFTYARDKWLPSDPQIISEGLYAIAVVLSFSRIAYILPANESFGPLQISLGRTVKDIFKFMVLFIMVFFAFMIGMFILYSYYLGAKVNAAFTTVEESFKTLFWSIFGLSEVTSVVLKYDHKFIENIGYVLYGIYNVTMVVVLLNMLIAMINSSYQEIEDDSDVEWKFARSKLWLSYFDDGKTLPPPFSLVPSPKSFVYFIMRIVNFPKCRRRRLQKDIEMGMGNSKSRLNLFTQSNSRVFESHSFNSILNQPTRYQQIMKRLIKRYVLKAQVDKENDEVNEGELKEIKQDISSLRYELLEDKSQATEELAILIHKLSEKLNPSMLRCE
How it was run: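 Human TRPC3 transiently expressed in HEK293 cells; whole-cell patch clamp with Ca2+-free solutions. Channel activated by GSK1702934A, then test compound at 10 μM perfused with the agonist. Inhibition expressed as percentage of the agonist-evoked current; mean ± SD, n cells per compound.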

[2] = Toxicity in NSG/ICR mouse assessed as mortality at 200 mg/kg, ip administered once daily for 5 days measured within 48 hrs; format: organism-based; details: in vivo, dose 200 mg/kg/day
How it was run: (§1)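 Mice (n = 5 per group) dosed at 200 mg/kg by intraperitoneal injection once daily for 5 consecutive days. Survival monitored. Body weight expressed as mean percent change ± SD relative to weight at the start of treatment (day 0), with 15% weight loss as the reference line.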

[3] = biological target: T2, Short transient receptor potential channel 3 (Homo sapiens, UniProt Q13507); assay: Inhibition of human TRPC3 expressed in HEK293 cells assessed as inhibition of GSK170-induced current in absence of extracellular calcium by whole cell patch-clamp method; format: cell-based
T2 sequence (Q13507 whole entry): T1 sequence (whole entry)
How it was run: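 Whole-cell patch clamp of hTRPC3 in transfected HEK293 cells, Ca2+-free solutions, currents activated by 1 μM GSK1702934A. Inhibitor at a range of concentrations perfused with agonist. Each concentration tested on independent cells and normalized to that cell's maximum current to avoid tachyphylaxis. Dose–response fitted for IC50; mean ± SD.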

[4] = biological target: T2, Short transient receptor potential channel 3; assay: Inhibition of human TRPC3 expressed in HEK293 cells assessed as inhibition of GSK170-induced current in presence of 2 mM extracellular calcium by whole cell patch-clamp method; format: cell-based
How it was run: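 hTRPC3 in HEK293 cells, whole-cell patch clamp with 2 mM extracellular Ca2+. Currents elicited by 1 μM GSK1702934A and challenged with a range of inhibitor concentrations by perfusion. Each concentration tested on separate cells and normalized to the cell's maximum amplitude. Dose–response curve built from the data; mean ± SD.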

[5] = biological target: T1, Short transient receptor potential channel 3 (Homo sapiens); assay: Inhibition of human TRPC3 expressed in HEK293 cells assessed as inhibition of OAG-induced current at 0.001 to 10 uM by whole cell patch-clamp method; format: cell-based; details: dose 0.001-10 µM
How it was run: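 Whole-cell recordings of hTRPC3 expressed in HEK293 cells, channel activated by 1-oleoyl-2-acetyl-sn-glycerol (membrane-permeable diacylglycerol analogue) instead of GSK1702934A. Inhibitor at a range of concentrations co-perfused with agonist to build a dose–response profile.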

[6] = biological target: ORAI1/STIM1 (Homo sapiens, UniProt Q96D31+Q13586); assay: Inhibition of STIM/Orai1 (unknown origin) expressed in HEK293 cells assessed as reduction in thapsigargin-induced Ca2+ influx at 10 uM in presence of Ca2+ by whole cell patch clamp method; format: cell-based; details: hek293, 10 µM
[7] = Metabolic stability in human liver microsomes assessed as half life at […] measured up to 240 mins in presence of NADPH regeneration system by LC-MS analysis; format: ADME, Microsome
[8] = Metabolic stability in mouse liver microsomes assessed as half life at […] measured up to 240 mins in presence of NADPH regeneration system by LC-MS analysis; format: ADME, Microsome
[9] = Metabolic stability in rat liver microsomes assessed as half life at […] measured up to 240 mins in presence of NADPH regeneration system by LC-MS analysis; format: ADME, Microsome
[10] = Toxicity in NSG/ICR mouse assessed as body weight loss at 200 mg/kg, ip administered once daily for 5 days; format: organism-based; details: in vivo, 120 h, dose 200 mg/kg/day, time 5 day; how it was run: as §1
[11] = system: Hippocampal neurone; assay: Neuroprotective activity in Sprague-Dawley rat primary hippocampal neurons assessed as reduction in Abeta-induced dendrites damage at 0.25 to 1 uM incubated for 16 hrs by MAP2 staining based assay; format: functional, tissue-based; details: dose 0.25-1 µM
How it was run: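 Primary hippocampal neurons from E17 rat embryos, used at 14 DIV. Treated for 16 h with naturally secreted Aβ-containing 7PA2 conditioned medium (CHO medium as control), alone or with test compound at several concentrations. Neurons then immunostained for MAP2 with DAPI, and dendritic length quantified.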

[12] = biological target: T3, Short transient receptor potential channel 3 (Mus musculus, UniProt Q9QZC1); assay: Inhibition of mouse TRPC3 expressed in HEK293 cells assessed as inhibition of Ca2+ influx by whole cell patch-clamp method; format: cell-based
T3 sequence (Q9QZC1 whole entry): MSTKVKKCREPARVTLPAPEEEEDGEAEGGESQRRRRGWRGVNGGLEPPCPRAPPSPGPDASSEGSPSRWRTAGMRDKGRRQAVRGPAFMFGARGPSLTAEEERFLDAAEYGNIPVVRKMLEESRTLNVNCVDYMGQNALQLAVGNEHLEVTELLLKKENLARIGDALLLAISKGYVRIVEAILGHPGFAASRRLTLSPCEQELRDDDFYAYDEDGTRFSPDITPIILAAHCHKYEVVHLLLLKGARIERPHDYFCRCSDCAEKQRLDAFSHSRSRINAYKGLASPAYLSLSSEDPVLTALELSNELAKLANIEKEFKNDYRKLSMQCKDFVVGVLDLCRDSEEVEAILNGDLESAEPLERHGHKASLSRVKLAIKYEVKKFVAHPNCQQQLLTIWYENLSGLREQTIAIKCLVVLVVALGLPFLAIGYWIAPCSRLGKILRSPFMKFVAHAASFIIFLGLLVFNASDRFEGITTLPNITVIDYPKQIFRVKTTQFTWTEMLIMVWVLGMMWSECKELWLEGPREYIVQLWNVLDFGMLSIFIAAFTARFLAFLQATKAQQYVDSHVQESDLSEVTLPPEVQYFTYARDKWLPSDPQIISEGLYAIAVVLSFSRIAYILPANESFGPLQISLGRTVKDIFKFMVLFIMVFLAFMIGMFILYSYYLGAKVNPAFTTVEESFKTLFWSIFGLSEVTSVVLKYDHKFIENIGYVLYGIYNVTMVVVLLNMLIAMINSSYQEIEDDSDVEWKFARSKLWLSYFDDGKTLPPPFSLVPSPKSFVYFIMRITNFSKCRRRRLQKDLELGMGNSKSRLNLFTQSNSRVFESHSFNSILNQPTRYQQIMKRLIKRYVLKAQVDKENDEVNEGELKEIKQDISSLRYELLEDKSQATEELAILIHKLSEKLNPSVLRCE

[13] = Toxicity in NSG/ICR mouse assessed as survival at 200 mg/kg, ip administered once daily for 5 days; format: organism-based; details: NSG/ICR, in vivo, dose 200 mg/kg/day, time 5 day; how it was run: as §1

Sequence of ORAI1/STIM1 (Q96D31 whole entry): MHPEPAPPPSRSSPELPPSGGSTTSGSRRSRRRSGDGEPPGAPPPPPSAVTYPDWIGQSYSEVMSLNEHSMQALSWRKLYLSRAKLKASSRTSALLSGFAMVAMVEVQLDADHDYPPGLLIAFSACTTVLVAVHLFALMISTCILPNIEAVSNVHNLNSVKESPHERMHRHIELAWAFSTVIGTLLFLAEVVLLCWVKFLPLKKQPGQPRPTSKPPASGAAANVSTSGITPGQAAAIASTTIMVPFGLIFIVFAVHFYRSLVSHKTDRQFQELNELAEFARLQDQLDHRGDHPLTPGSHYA
Sequence of ORAI1/STIM1 (Q13586 whole entry): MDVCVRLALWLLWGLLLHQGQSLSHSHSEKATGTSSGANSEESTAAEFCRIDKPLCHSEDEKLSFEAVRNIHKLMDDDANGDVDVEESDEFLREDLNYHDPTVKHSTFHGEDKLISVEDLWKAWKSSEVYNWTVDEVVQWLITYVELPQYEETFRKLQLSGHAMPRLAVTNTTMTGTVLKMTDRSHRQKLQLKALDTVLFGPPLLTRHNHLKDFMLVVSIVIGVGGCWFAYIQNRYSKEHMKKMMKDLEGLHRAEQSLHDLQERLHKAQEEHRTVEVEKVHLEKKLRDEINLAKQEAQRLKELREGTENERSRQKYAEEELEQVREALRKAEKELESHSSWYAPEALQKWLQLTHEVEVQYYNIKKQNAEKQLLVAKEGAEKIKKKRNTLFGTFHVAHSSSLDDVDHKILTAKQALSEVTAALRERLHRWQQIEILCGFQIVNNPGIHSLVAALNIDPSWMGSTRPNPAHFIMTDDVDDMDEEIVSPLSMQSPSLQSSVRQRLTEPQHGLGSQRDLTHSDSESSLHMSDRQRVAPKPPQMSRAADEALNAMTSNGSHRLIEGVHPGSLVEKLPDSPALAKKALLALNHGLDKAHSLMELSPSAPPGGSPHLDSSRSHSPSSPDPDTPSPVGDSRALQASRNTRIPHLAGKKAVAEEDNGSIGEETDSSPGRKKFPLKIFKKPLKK

CCOC(=O)c1cnn(-c2ccc(-n3ccc(Cl)cc3=O)cc2)c1C(F)(F)F
inhibition [1]: 71%

CCNS(=O)(=O)c1cnn(-c2ccc(-n3ccc(Cl)c(Cl)c3=O)cc2)c1C(F)(F)F
inhibition [1]: inactive

CCNC(=O)c1cnn(-c2ccc(NC(=O)C(Cl)=C(Cl)Cl)cc2)c1C(F)(F)F
mortality at 48 h [2]: 100%

CCOC(=O)c1cnn(-c2ccc(-n3cc(Cl)ccc3=O)cc2)c1C(F)(F)F
inhibition [1]: inactive

CCNC(=O)c1cnn(-c2ccc(-n3ccc(Cl)c(F)c3=O)cc2)c1C(F)(F)F
inhibition [1]: inactive

CCOC(=O)c1cnn(-c2ccc(NC(=O)C(Cl)=C(Cl)Cl)cc2)c1C(F)(F)F
inhibition [1]: 91% | IC50 [3]: 530 nM | IC50 [4]: 470 nM | inhibition [5]: Active | inhibition (INH) [6]: Active | half-life [7]: < 15 min | half-life [8]: < 15 min | half-life [9]: < 15 min | Activity [10]: 15% | Activity [11]: Active | IC50 [12]: 700 nM | survival at 120 h [13]: 80%

CCNC(=O)c1cnn(-c2ccc(-n3ccc(Cl)cc3=O)cc2)c1C(F)(F)F
inhibition [1]: 84%

CCOC(=O)c1cnn(-c2ccc(-n3cc(Cl)cc(Cl)c3=O)cc2)c1C(F)(F)F
inhibition [1]: inactive

CCOC(=O)c1cnn(-c2ccc(-n3ccccc3=O)cc2)c1C(F)(F)F
inhibition [1]: inactive
